# Measured values pooled from the literature.
# Target: Tyrosine-protein kinase ZAP-70 (ZAP70, Homo sapiens, UniProt P43403)
# One construct used (P43403 1-619): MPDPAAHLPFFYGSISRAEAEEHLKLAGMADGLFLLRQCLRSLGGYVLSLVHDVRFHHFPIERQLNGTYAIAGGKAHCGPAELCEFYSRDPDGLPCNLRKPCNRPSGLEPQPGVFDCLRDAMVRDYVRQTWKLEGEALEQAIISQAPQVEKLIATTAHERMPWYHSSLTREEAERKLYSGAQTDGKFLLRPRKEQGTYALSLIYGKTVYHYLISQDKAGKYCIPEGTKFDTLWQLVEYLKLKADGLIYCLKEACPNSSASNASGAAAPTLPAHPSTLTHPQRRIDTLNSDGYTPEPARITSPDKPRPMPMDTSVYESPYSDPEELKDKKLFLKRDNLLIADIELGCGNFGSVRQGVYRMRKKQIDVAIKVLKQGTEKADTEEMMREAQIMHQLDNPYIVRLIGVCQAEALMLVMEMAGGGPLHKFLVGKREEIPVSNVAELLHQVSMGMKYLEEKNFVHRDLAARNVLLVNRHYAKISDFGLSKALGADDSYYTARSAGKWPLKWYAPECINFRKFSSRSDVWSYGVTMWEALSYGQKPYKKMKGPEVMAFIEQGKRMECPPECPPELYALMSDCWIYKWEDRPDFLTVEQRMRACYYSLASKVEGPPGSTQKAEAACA
Compound,assay,conditions,endpoint,result
c1nc2c(Nc3ccc4c(c3)OCCO4)nc(Nc3ccc4c(c3)OCCO4)nc2[nH]1,"enzyme activity, inhibitor",10 µM,activity vs control,62%
Cc1ccc(Nc2nccc(N(C)c3ccc4c(C)n(C)nc4c3)n2)cc1S(N)(=O)=O,"enzyme activity, inhibitor",0.5 µM,remaining activity,92.6%
CNC(=O)c1cc(Oc2ccc(NC(=O)Nc3ccc(Cl)c(C(F)(F)F)c3)cc2)ccn1,"enzyme activity, inhibitor",0.3 µM,inhibition,-1%
CN1CC(Oc2cnc(C#N)cc2-c2ccn3nc(NC(=O)C4CC4)cc3c2)C1,"enzyme activity, inhibitor",1 µM,inhibition,8%
CC/C(=N\NC(=O)NCc1cccc(O)c1)c1ccc(O)c(C)c1O,"enzyme activity, inhibitor",0.1 µM,inhibition,-2.1%
CC(C)(C)c1nc2c(s1)c1nc(N)ncc1c1ccc(NS(=O)(=O)c3c(F)cccc3F)c(F)c12,"enzyme activity, inhibitor, radiometric",1 µM,remaining activity,95%
NS(=O)(=O)c1cc(NC(=O)Cc2ccccc2)ccc1Oc1cccc(Cl)c1,"cell-free assay, competition with immobilised ligand",1 µM,remaining binding,87%
Cc1ccc(C(=O)Nc2ccc(CN3CCN(C)CC3)c(C(F)(F)F)c2)cc1C#Cc1cnc2cccnn12,"enzyme activity, inhibitor",23.5 nM,remaining activity,99%
Cc1c(NC(=O)c2cc(C(N)=O)nc3cc(F)ccc23)c(C(F)(F)F)nn1Cc1ccc(C(C)(C)C)cc1,"cell-free assay, competition with immobilised ligand",1 µM,remaining binding,100%
CNCc1ccc(-c2cc(-c3nc(-c4ccc(S(=O)(=O)C(C)C)cc4)cnc3N)on2)cc1,"enzyme activity, inhibitor",0.4 µM,inhibition,0%
CCCOc1ccc([C@H]2[C@H](C(=O)O)[C@@H](c3ccc4c(c3)OCO4)CN2CC(=O)Nc2c(CC)cccc2CC)cc1,"cell-free assay, competition with immobilised ligand",1 µM,remaining binding,50%
CCCS(=O)(=O)Nc1ccc(F)c(C(=O)c2c[nH]c3ncc(-c4ccc(Cl)cc4)cc23)c1F,"enzyme activity, inhibitor",1 µM,inhibition,< 10%
N#CCCc1ccc2c(c1)-c1[nH]c3ccc([N+](=O)[O-])cc3c1CC(=O)N2,cell-free assay,0.5 µM,remaining signal,106%
Cc1cnc(NC2CCOCC2)nc1-n1cnc(C(=O)NC(CN)c2cc(F)cc(Cl)c2)c1 (stereo not shown),"enzyme activity, inhibitor, radiometric",1 µM,remaining activity,115%
Cc1ccc(C(=O)NCc2ccsc2)cc1C#Cc1cn(C(C)C)c2ncnc(N)c12,"enzyme activity, inhibitor",1 µM,activity vs control,89%
Cc1[nH]c(/C=C2\C(=O)Nc3ccc(F)cc32)c(C)c1C(=O)N[C@H]1CCN(C(=O)N(C)C)C1,"enzyme activity, inhibitor",0.1 µM,remaining activity,105%
FC(F)(F)Oc1cccc(-c2cnc3ccc(-c4ccncc4)nn23)c1,"enzyme activity, inhibitor, radiometric",1 µM,activity vs control,116%
O=C(O)c1cc(-c2ccc(C3CCNCC3)cc2)c2ccc(-c3ccc(C(F)(F)F)cc3)cc2c1,"cell-free assay, competition with immobilised ligand",1 µM,remaining binding,100%
COc1cc2ncnc(Nc3ccc(Oc4ccccc4)cc3C)c2cc1OC,"enzyme activity, inhibitor",1 µM,inhibition,0%
Nc1nc(Nc2ccc(S(N)(=O)=O)cc2)nn1C(=O)c1c(F)cccc1F,cell-free assay,0.5 µM,remaining signal,94.8%
COCCOc1nc(-c2ccc(Cl)nc2)nc2c1CN(C(=O)c1ncn3ccccc13)CC2,"cell-free assay, competition with immobilised ligand",0.1 µM,remaining binding,95%
CCN(CC)c1ccc(C2=NNC(=O)CC2C)cc1[N+](=O)[O-] (stereo not shown),"enzyme activity, inhibitor",10 µM,remaining activity,67%
O=C(Nc1cnn(-c2csc(C(=O)NC3COC3)c2)c1)Nc1c(F)cccc1Cl,"enzyme activity, inhibitor",5 µM,remaining activity,104%
CCN(CC)CCNC(=O)c1c(C)[nH]c(/C=C2\C(=O)Nc3ccc(F)cc32)c1C,"enzyme activity, inhibitor",0.1 µM,remaining activity,101%
O=C1Nc2ccc(Cl)cc2C1=Cc1cc(Cl)c(O)c(Cl)c1,cell-free assay,0.5 µM,remaining signal,95%
C[C@@H]1CN(c2cc(-c3n[nH]c4ccc(OC5(C)CC5)cc34)ncn2)C[C@H](C)O1,"cell-free assay, competition with immobilised ligand",0.1 µM,remaining binding,83%
COc1cc(Nc2cnc(C#N)c(O[C@H](C)CN(C)C)n2)ncc1-c1cnn(C)c1,"enzyme activity, inhibitor, radiometric",1 µM,remaining activity,104%
COc1cc(-c2cn(C3CCc4ccccc4N(CC(F)(F)F)C3=O)nn2)ccc1-n1ccc(C)n1 (stereo not shown),"cell-free assay, competition with immobilised ligand",1 µM,remaining binding,82%
CS(=O)(=O)Nc1cccc(-c2csc(NC(=O)CSc3nc4nccnc4c(=O)n3CCc3ccccc3)n2)c1,"enzyme activity, inhibitor",10 µM,inhibition,9%
CCN(CC)CCNC(=O)c1c(C)[nH]c(/C=C2\C(=O)Nc3ccc(F)cc32)c1C,"enzyme activity, inhibitor",10 µM,inhibition,11%
Cc1cc(C)c(-n2ccn3nc(-c4cccnc4)cc23)cc1NC(=O)c1cc(C#N)cc(S(F)(F)(F)(F)F)c1,"cell-free assay, competition with immobilised ligand",0.1 µM,remaining binding,79.9%
